In ChEMBL document CHEMBL1138528, “Discovery of tetrasubstituted imidazolines as potent and selective neuropeptide Y Y5 receptor antagonists: reduced human ether-a-go-go related gene potassium channel binding affinity and potent antiobesity effect” (J Med Chem, 2009):

Experiments:
[1] = Metabolic stability in rat hepatocytes assessed as hepatic clearance by serum incubation method; type: ADME, cell-based, Liver, Hepatocyte
[2] = biological target: T1, Neuropeptide Y receptor type 5 (Homo sapiens, UniProt Q15761); assay: Displacement of [125I]PYY from human recombinant neuropeptide Y5 receptor expressed in mouse LMtk- cells; type: cell-based
T1 sequence (Q15761 whole entry): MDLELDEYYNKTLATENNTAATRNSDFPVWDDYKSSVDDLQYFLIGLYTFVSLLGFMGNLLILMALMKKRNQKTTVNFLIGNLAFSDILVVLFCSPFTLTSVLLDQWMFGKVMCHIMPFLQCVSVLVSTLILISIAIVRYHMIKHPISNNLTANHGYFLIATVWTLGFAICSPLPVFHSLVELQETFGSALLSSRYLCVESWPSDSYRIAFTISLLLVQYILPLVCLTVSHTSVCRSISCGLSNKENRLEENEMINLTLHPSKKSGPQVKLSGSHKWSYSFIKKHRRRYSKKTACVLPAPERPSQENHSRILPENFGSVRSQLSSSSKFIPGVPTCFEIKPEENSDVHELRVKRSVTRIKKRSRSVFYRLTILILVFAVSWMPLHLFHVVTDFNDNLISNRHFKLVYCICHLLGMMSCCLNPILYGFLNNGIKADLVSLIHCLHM

[3] = biological target: Voltage-gated inwardly rectifying potassium channel KCNH2 (Homo sapiens, UniProt Q12809);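 also: radioligand displacement binding to human ERG expressed in HEK293 cells, using a [35S]-labelled spiro-benzopyran-piperidine methanesulfonamide as the displaced ligand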
[4] = Octanol-water distribution coefficient, log D at pH 7.4; type: physicochemical
Brain = assay: Drug level in Sprague-Dawley rat brain at 10 mg/kg, po after 2 hrs; type: ADME, organism-based; design: dose 10 mg/kg, route oral; conditions: in vivo
Summary of the method: (§1)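 Male SD rats (7-10 weeks, 200-400 g) dosed orally at 10 mg/kg in 0.5% methylcellulose; at 2 h aortic blood taken under isoflurane. Plasma, brain homogenate (sonicated in water) and CSF deproteinized with 3-fold ethanol plus internal standard, -20 °C 20 min, centrifuged; LC/MS/MS with relative calibration curve. Mean, n = 2-3.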

[5] = Ratio of drug level from cerebrospinal fluid to brain in Sprague-Dawley rat at 10 mg/kg, po after 2 hrs; type: ADME, organism-based, CSF/Brain; design: dose 10 mg/kg, route oral; conditions: in vivo
[6] = Plasma concentration in Sprague-Dawley rat at 10 mg/kg, po after 2 hrs; type: ADME, organism-based; design: dose 10 mg/kg, route oral; summary of the method: as §1
[7] = Drug level in Sprague-Dawley rat cerebrospinal fluid at 10 mg/kg, po after 2 hrs; type: ADME, organism-based; design: dose 10 mg/kg, route oral; conditions: Sprague-Dawley, cerebrospinal fluid, read-out: Drug uptake; summary of the method: as §1
[8] = Ratio of drug level from brain to plasma in Sprague-Dawley rat at 10 mg/kg, po after 2 hrs; type: ADME, organism-based; design: dose 10 mg/kg, route oral; summary of the method: as §1

Voltage-gated inwardly rectifying potassium channel KCNH2, sequence (Q12809 whole entry): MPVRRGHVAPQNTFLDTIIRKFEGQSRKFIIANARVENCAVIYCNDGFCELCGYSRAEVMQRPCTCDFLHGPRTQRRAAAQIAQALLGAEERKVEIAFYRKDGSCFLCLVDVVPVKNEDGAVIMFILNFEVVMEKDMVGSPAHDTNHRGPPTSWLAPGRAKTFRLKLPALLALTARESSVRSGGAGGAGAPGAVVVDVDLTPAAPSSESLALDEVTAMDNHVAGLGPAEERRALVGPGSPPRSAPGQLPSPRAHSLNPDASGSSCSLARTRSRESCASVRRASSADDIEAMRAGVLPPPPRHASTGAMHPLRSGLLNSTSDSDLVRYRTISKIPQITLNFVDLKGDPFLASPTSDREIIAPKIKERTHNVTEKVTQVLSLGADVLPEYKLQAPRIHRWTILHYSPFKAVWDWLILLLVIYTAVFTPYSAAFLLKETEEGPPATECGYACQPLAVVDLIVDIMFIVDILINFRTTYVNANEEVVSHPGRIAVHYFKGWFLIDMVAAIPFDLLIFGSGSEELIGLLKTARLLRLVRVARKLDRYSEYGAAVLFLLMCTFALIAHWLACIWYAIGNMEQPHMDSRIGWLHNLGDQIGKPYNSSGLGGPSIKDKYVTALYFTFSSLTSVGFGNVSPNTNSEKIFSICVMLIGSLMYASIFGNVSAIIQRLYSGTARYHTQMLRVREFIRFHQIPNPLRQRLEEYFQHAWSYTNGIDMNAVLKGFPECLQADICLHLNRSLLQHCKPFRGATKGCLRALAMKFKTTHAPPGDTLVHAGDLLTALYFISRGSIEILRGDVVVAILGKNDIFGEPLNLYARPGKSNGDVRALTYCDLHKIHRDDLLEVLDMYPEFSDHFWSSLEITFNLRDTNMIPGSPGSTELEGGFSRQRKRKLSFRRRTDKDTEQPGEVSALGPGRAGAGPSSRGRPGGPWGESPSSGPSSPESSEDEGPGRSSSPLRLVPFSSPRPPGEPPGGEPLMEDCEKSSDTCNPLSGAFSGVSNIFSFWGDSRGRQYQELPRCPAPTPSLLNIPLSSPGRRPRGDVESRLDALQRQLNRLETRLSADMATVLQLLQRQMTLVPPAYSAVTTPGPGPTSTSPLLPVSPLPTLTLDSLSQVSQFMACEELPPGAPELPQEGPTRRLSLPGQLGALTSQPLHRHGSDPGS

| SMILES | CLhep predicted [1] [mL/min/kg] | Ki [2] [nM] | logD [4] | Drug uptake (Brain) [nmol/g] | Ratio [5] | concentration at 2 h [6] [µM] | concentration at 2 h [7] [nM] | Kp at 2 h [8] | IC50 [3] [µM] |
| --- | --- | --- | --- | --- | --- | --- | --- | --- | --- |
| N#Cc1ccnc(C2=NC(c3ccc(F)cc3)(c3ccc(F)cc3)CN2)c1 | 12 | 2 | 4 | 6.4 | 0.004 | – | – | – | 0.101 |
| C[C@@H]1NC(c2cccc(C#N)c2)=N[C@@]1(c1ccc(F)cc1)c1ccc(F)nc1 | 9 | 0.8 | 3.6 | 6.1 | – | 2.6 | 130 | 2.3 | – |
| C[C@@H]1NC(c2cnsn2)=N[C@@]1(c1ccc(F)cc1)c1ccc(F)nc1 | 58 | 2 | 3.1 | – | – | – | – | – | – |
| C[C@@H]1NC(c2cc(C#N)ccn2)=N[C@]1(c1ccc(F)cc1)c1ccc(F)nc1 | 56 | – | 2.9 | – | – | – | – | – | – |
| C[C@@H]1NC(c2cccc(=O)[nH]2)=N[C@@]1(c1ccc(F)cc1)c1ccc(F)nc1 | – | – | 2.4 | 0.36 | – | 3.7 | 50 | 0.1 | – |
| CCC[C@@H]1NC(c2cc(C#N)ccn2)=NC1(c1ccc(F)cc1)c1ccc(F)cc1 | – | 8.6 | – | – | – | – | – | – | 0.49 |
| COc1ccc([C@]2(c3ccc(F)cc3)N=C(c3cc(C#N)ccn3)N[C@H]2C)cn1 | 44 | 1.1 | 3.5 | – | – | – | – | – | – |
| C[C@@H]1NC(c2cc(C#N)ccn2)=N[C@@]1(c1ccc(F)cc1)c1ccc(=O)[nH]c1 | – | 145 | – | – | – | – | – | – | – |
| C[C@@H]1NC(c2nccc(C#N)n2)=N[C@@]1(c1ccc(F)cc1)c1ccc(F)nc1 | 30 | 3.6 | 2.2 | – | – | – | – | – | – |
| C[C@@H]1NC(c2cc(C#N)ccn2)=NC1(c1ccc(F)cc1)c1ccc(F)cc1 | 28 | 1 | 4.1 | – | – | – | – | – | – |
| C[C@@H]1NC(c2cc(C#N)ccn2)=NC1(c1ccc(F)nc1)c1ccc(F)nc1 | 52 | 3.1 | 2.2 | – | – | – | – | – | > 10 |
| C[C@H]1NC(c2cc(C#N)ccn2)=NC1(c1ccc(F)cc1)c1ccc(F)cc1 | – | 300 | – | – | – | – | – | – | – |

The next lines start with results.

| CLhep predicted [1] [mL/min/kg] | Ki [2] [nM] | logD [4] | Drug uptake (Brain) [nmol/g] | Ratio [5] | concentration at 2 h [6] [µM] | concentration at 2 h [7] [nM] | Kp at 2 h [8] | SMILES | IC50 [3] [µM] |
| --- | --- | --- | --- | --- | --- | --- | --- | --- | --- |
| 57 | 1.9 | 3.7 | – | – | – | – | – | C[C@@H]1NC(c2cnccn2)=NC1(c1ccc(F)cc1)c1ccc(F)cc1 | > 10 |
| 6 | 2.5 | 2.9 | – | – | – | – | – | C[C@@H]1NC(c2cccc(S(C)(=O)=O)c2)=N[C@@]1(c1ccc(F)cc1)c1ccc(F)nc1 | > 10 |
| 51 | 4.3 | 3.5 | 5.9 | 0.011 | – | – | – | Fc1ccc(C2(c3ccc(F)cc3)CNC(c3cnccn3)=N2)cc1 | 3.4 |
| 13 | 5.9 | 3.3 | – | – | – | – | – | C[C@@H]1NC(c2cccc(C#N)n2)=N[C@@]1(c1ccc(F)cc1)c1ccc(F)nc1 | 6.93 |
| 7 | 5.1 | 2.4 | – | – | – | – | – | C[C@@H]1NC(c2cc(C(N)=O)ccn2)=N[C@@]1(c1ccc(F)cc1)c1ccc(F)nc1 | – |
| 58 | 1.8 | 3.8 | – | – | – | – | – | C[C@@H]1NC(c2cc(Cl)ccn2)=N[C@@]1(c1ccc(F)cc1)c1ccc(F)nc1 | – |
| – | – | – | 8.1 | 0.003 | – | – | – | N#Cc1cccc(C2=NC(c3ccc(F)cc3)(c3ccc(F)cc3)CN2)c1 | – |
| – | 2.6 | – | – | – | – | – | – | CC[C@@H]1NC(c2cc(C#N)ccn2)=NC1(c1ccc(F)cc1)c1ccc(F)cc1 | 0.49 |
| – | 4.1 | 3 | – | – | – | – | – | C[C@@H]1NC(c2nccs2)=N[C@@]1(c1ccc(F)cc1)c1ccc(F)nc1 | > 10 |
| 42 | 2.2 | 2.5 | – | – | – | – | – | C[C@@H]1NC(c2cnccn2)=N[C@@]1(c1ccc(F)cc1)c1ccc(F)nc1 | – |
| 58 | 2.5 | 3.6 | – | – | – | – | – | COc1ccnc(C2=N[C@@](c3ccc(F)cc3)(c3ccc(F)nc3)[C@H](C)N2)c1 | – |
